The text below walks through data of ChEMBL document CHEMBL1671727, “Expression, purification, and characterization of Aspergillus fumigatus sterol 14-alpha demethylase (CYP51) isoenzymes A and B” (Antimicrob Agents Chemother, 2010).

For assay [1], the target named is T1, 14-alpha sterol demethylase (Neosartorya fumigata (Aspergillus fumigatus)) (UniProt Q96W81).
T1 sequence (whole entry): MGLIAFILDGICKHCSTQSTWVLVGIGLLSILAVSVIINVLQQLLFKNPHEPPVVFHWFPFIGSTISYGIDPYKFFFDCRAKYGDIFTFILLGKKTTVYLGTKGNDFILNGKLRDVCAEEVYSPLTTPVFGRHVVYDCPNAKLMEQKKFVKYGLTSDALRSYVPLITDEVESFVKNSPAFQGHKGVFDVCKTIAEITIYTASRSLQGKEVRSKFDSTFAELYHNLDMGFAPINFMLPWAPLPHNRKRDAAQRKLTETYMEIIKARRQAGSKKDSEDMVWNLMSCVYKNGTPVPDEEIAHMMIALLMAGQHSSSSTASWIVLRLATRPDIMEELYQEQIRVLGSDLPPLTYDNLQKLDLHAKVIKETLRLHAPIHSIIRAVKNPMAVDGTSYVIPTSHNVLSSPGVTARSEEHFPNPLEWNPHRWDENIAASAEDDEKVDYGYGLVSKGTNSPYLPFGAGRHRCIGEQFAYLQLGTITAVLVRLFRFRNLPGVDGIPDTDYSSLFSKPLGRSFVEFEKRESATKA
The assay can be described thus: Binding affinity to 1 uM recombinant Aspergillus fumigatus AF293 sterol 14-alpha demethylase isoenzyme B from Escherichia coli membrane suspension assessed as spectral dissociation constant.

The target in assay [2] is T1, 14-alpha sterol demethylase (Neosartorya fumigata (Aspergillus fumigatus)). Description: Binding affinity to Aspergillus fumigatus AF293 sterol 14-alpha demethylase isoenzyme B expressed in Escherichia coli assessed as spectral dissociation constant. In short, it runs like this:
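His-tagged CYP51 (Af293 sequence, codon-optimised, E. coli-expressed), cholate-solubilised and Ni-NTA purified, at 1 μM in 0.1 M Tris-HCl pH 8.1 with 25% glycerol. Azole (0.05 mg/ml DMSO stock) titrated in split 4.5 mm cuvettes, with DMSO added to the reference. Difference spectra were read at 500–350 nm. Peak-to-trough change was plotted against concentration. Kd came from Morrison (tight binding), Michaelis-Menten or Hill fits.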

For assay [3] the target is unchanged. Description: Binding affinity to Aspergillus fumigatus AF293 sterol 14-alpha demethylase isoenzyme B expressed in Escherichia coli assessed as generation of type I difference spectrum at 4.8 uM.

Structures are written as SMILES. The source made the active and inactive calls. The rule behind the calls is not given here.

With `C=C(CC[C@@H](C)[C@H]1CC[C@@]2(C)C3=C(CC[C@]12C)[C@@]1(C)CC[C@H](C)C(C)(C)C1CC3)C(C)C` (stereo not given in full), the Ks in assay [1] was determined as 4.1 µM; in assay [2] it was 22.6 µM. Moreover, the result in assay [3] was Active.

Regarding `CC(C)=CCC[C@@H](C)[C@H]1CC[C@@]2(C)C3=C(CC[C@]12C)[C@@]1(C)CC[C@H](O)C(C)(C)[C@@H]1CC3`, the Ks in assay [1] was 3.1 µM; in assay [2] it was 8.6 µM.
